Source: ChEMBL document CHEMBL5226332, “Amino-Substituted 3-Aryl- and 3-Heteroarylquinolines as Potential Antileishmanial Agents” (J Med Chem, 2021)

What was measured:
Format in all cases: ADME, organism-based
Settings in all cases: in vivo
[1] = Cmax in BALB/c mouse at 10 mg/kg, iv measured after 24 hrs by LC/MS analysis; design: time 24 hrs, dose 10 mg/kg, route iv
In short: (§1)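 Mice given one 10 mg/kg dose by IV, oral or IP route; parent and monomethyl metabolite measured in plasma. Oral dose given in 10/10/40/39 EtOH/PG/PEG400/PBS (pH 7.4) plus 1% w/v HβCD. Vd is steady-state for IV and apparent for the other routes.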

[2] = AUC in BALB/c mouse at 10 mg/kg, iv measured after 24 hrs by LC/MS analysis; design: dose 10 mg/kg, time 24 hrs, route iv; in short: as §1
[3] = Volume of distribution in BALB/c mouse at 10 mg/kg, iv measured after 24 hrs by LC/MS analysis; in short: as §1
[4] = Cmax in BALB/c mouse at 10 mg/kg, po measured after 24 hrs by LC/MS analysis; design: dose 10 mg/kg, time 24 hrs, route po; in short: as §1
[5] = Tmax in BALB/c mouse at 10 mg/kg, po measured after 24 hrs by LC/MS analysis; in short: as §1
[6] = AUC in BALB/c mouse at 10 mg/kg, po measured after 24 hrs by LC/MS analysis; design: time 24 hrs, dose 10 mg/kg, route po; in short: as §1
[7] = Cmax in BALB/c mouse at 10 mg/kg, ip measured after 24 hrs by LC/MS analysis; design: dose 10 mg/kg, time 24 hrs, route ip; in short: as §1
[8] = AUC in BALB/c mouse at 10 mg/kg, ip measured after 24 hrs by LC/MS analysis; design: dose 10 mg/kg, time 24 hrs, route ip; in short: as §1

| Cmax [1] | AUC [2] | Vd [3] | Cmax [4] | Tmax [5] | AUC [6] | Cmax [7] | AUC [8] | SMILES |
| --- | --- | --- | --- | --- | --- | --- | --- | --- |
| 2840 nM | 5.95 µM·h | 9.88 L/kg | 1000 nM | 6 min | 0.921 µM·h | 3170 nM | 3.81 µM·h | CN(C)c1ccc2cc(-c3cn(C)c4ccccc34)c(N)nc2c1 |
| 741 nM | 3.91 µM·h | 25.9 L/kg |  |  |  |  |  | CN(C)c1ccc2cc(-c3cc(Cl)cc(Cl)c3)c(N)nc2c1 |
